Screening data as filed in PubChem.
L major viab – Leishmania major promastigote growth inhibition | Leishmania major promastigotes, resazurin fluorescence viability | inhibition, % at 10 µM | 200,000 tested, 9% active; in the data active = inhibition above about 50%;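 also: promastigotes grown with compound for 44 hours at 28 °C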
Dynein cargo inh – blocks dynein driven cargo transport along microtubules | 3617.4 mouse cells, GR-EGFP nuclear translocation imaging; test concentration mostly 20 µM; stimulated with dexamethasone, 1 µM; stronger effect = lower value | z-score, hits read low | 220,000 tested, 0.47% active;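 active = plate z-score of nuclear minus cytoplasmic receptor signal below a set negative limit, without overly bright fluorescence or cell loss, cut at about -3.5 in these data, passing the limit was not always enough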;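 also: z-score of nuclear minus cytoplasmic ring GR-EGFP intensity difference per well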
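medium = tetracycline-free induction medium containing charcoal-stripped FBS | probe or stimulus = dexamethasone, 1.0 µM final | timing = 48 h induction, then 1 h compound, then 30 min agonist, 37 °C | detection = automated 10x imaging of fixed Hoechst-stained cells | read-out basis = nuclear versus cytoplasmic GR-EGFP signal, averaged per well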
Autophagy mod – autophagy modulation, high-content screen. MEF GFP-LC3 puncta imaging; test concentration mostly 10 µM. calls only at 10 µM (by protocol). 190,000 tested, 0.98% active;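 active = percentage of spot-positive cells more than 3 SD above its plate mean, without a fluorescence outlier flag or 80% toxicity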;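 also: spot-positive cell cutoff set from DMSO-treated cells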
HCT116 PTEN-null – PTEN-deleted cell growth suppression; HCT116 PTEN-null viability, CellTiter-Glo, 60 h; stronger effect = lower value; viability, % at 10 µM; 140,000 tested, 1.2% active; AID 827;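 active = viability at or below a set limit, 4 SD under the median of all tested compounds, cut at about 3.7% in these data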;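 also: PTEN knockout HCT116 line with beta catenin targeted HCT116 as companion control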
HCT116 bCat-KO – beta-catenin-lacking colon tumor cell growth suppression. HCT116 beta-catenin knockout viability, CellTiter-Glo, 60 h; stronger effect = lower value. viability, % at 10 µM. 140,000 tested, 1.5% active. AID 818;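 active = viability at or under a set limit, the compound median less 4 SD, cut at about 6% in these data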;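 also: 0% = Hyamine 1622 control at 20 µM and 100% = untreated cell control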
* = called active by the depositor; i = inactive; . = no result shown; + = active, no number. Hits are enriched below; roughly 9.2% of the tested compounds scored in any of these assays.

SMILES	L major viab	Dynein cargo inh	Autophagy mod	HCT116 PTEN-null	HCT116 bCat-KO
COC(=O)/C(=C\c1ccc([N+](=O)[O-])o1)NC(=O)c1ccccc1	95*	0.59	i	63	69
CCOC(=O)C1CCCN(CCC(C)c2ccccc2)C1 (stereo not drawn)	78*	0.91	i	105	103
Cc1ccc(C(=O)N/N=C2/NC(=O)CC(C(=O)Nc3ccccc3)S2)cc1 (stereo not drawn)	18	-0.27	i	89	93
CC(C(=O)NC(=O)NCc1ccccc1)N1C(=O)c2ccccc2C1=O (stereo not drawn)	1	0.35	i	0.9*	0.9*
CCNc1nc(NCC)nc(SCCOC(=O)COc2ccc(Cl)cc2Cl)n1	-3	-0.48	i	102	91
CCN(CC)S(=O)(=O)c1ccc(Cc2ncc(C(F)(F)F)cc2Cl)s1	0	-0.065	i	72	69
COCCNc1oc(-c2ccc(Cl)cc2)nc1C#N	-15	-0.23	i	82	76
N/C(=N/O)c1ccccc1N1CCC(Cc2ccccc2)CC1	23	-0.57	i	.	.
COc1ccccc1NCC(=O)NNC(C)C(=O)Nc1cccc(Cl)c1 (stereo not drawn)	12	-0.98	+	.	.
CC(=O)c1cccc(NS(=O)(=O)c2cc(OCC(N)=O)c(C)cc2Cl)c1	-5	-0.48	i	83	86
N/C(=N\N=C\c1cccs1)SC1CC(=O)N(c2ccc(Br)cc2)C1=O (stereo not drawn)	100*	0.94	i	.	.
C=CCNC(=O)c1c(C(F)(F)F)nn(C)c1Cl	0	-0.57	i	.	.
Cc1cccc(-n2c(=O)c3c4c(sc3n3c(=S)[nH]nc23)CCC4)c1	-3	0.95	+	.	.
COc1ccc(-c2nc(-c3cccc([N+](=O)[O-])c3O)cc(=O)o2)cc1OC	-6	0.71	i	92	96
COc1cc2c(cc1NCc1ccc3c(c1)OCO3)oc1ccccc12	-2	-0.077	i	90	93
Cc1n[nH]c(C)c1CS(=O)(=O)c1ccccc1	-4	2.1	i	.	.
COc1cccc(/C=N/NC(=O)C(C)n2nc(C)c([N+](=O)[O-])c2C)c1O (stereo not drawn)	94*	-0.7	i	94	101
Cc1cc2c(cc1C)C(c1ccccc1Br)CC(=O)N2 (stereo not drawn)	99*	-0.14	i	72	71
O=C(CCCn1c(=S)[nH]c2ccccc2c1=O)NCCSCc1ccccc1	-6	-1.2	i	.	.
Cc1ccc(-n2cc(-c3ccccc3)c3c(NN4CCOCC4)ncnc32)cc1	81*	0.086	i	84	84
CCOC(=O)c1[nH]c2ccc(OC)cc2c1C	-4	-0.25	i	75	79
COc1ccc(C2C(C(=O)NCc3ccccn3)CCC(=O)N2c2cc(OC)c(OC)c(OC)c2)cc1 (stereo not drawn)	-4	-0.46	i	.	.
O=C(Nc1ccc2c(c1)OCCO2)c1cc2sccc2n1Cc1ccc(F)cc1	97*	0.7	i	72	61
CCn1ncc(Br)c1C(=O)N(C)C12CC3CC(CC(C3)C1)C2	51*	-0.39	i	86	91
CC(C)NCCCOc1ccc(C(C)(C)c2ccccc2)cc1	99*	0.02	i	79	64
SMILES	L major viab	Dynein cargo inh	Autophagy mod	HCT116 PTEN-null	HCT116 bCat-KO
NNC(=S)NC1CCCCCCCCCCC1	.	-1.6	.	.	.
CC(C)NC(=O)c1cc(-c2ccco2)nn1-c1ccc(Cl)cc1	50*	1	i	75	71
O=C(NC12CC3CC(CC(C3)C1)C2)c1cncc(O)c1	-10	-0.19	i	107	99
Nc1c(S(=O)(=O)c2ccccc2)c2nc3ccccc3nc2n1/N=C/c1ccco1	17	0.04	i	60	65
C(=C\CSc1nnnn1-c1ccccc1)/CSc1nnnn1-c1ccccc1	22	-0.018	i	88	98
COc1ccc(CCN(C(=O)c2cccc(F)c2)C2CC(=O)N(c3ccc(OC)cc3)C2=O)cc1 (stereo not drawn)	72*	-0.099	i	93	93
CC(C)c1ccc(-c2cc(C(=O)N3N=C(C(F)F)CC3(O)C(F)F)c3ccccc3n2)cc1 (stereo not drawn)	93*	-0.88	i	4	7
CCC(=O)c1cc(F)c(N2CCN(S(=O)(=O)c3ccc(C)cc3)CC2)cc1C	69*	-0.43	i	72	72
COCC(C)n1c(SCC(=O)NNC(=O)c2ccc(F)cc2)nc2ccccc2c1=O (stereo not drawn)	-2	-0.17	i	102	88
COc1ccccc1C(C)NCC(=O)Nc1ccccc1C(F)(F)F (stereo not drawn)	60*	0.35	i	77	72
CCn1cc(C(=O)N2CCc3ccccc3C2)c(=O)c2cc(S(=O)(=O)N3CCCCC3)ccc21	-1	1.3	+	100	87
Cc1cc(C)nc(NC2=NCC(=O)N2c2cc(Cl)cc(Cl)c2)n1	6	-0.86	i	104	98
CSc1ncc(CN2CCCC(C(=O)c3ccc(C(C)(C)C)cc3)C2)cn1 (stereo not drawn)	88*	0.27	i	.	.
CCn1c2ccccc2c2cc(CN3CCN(S(=O)(=O)CC)CC3)ccc21	28	-0.73	i	67	72
O=C(COC(=O)c1cc(S(=O)(=O)N2CCOCC2)ccc1O)NCCc1ccccc1	-5	3.3	i	102	99
O=C(Nc1nnc(-c2ccc3c(c2)CCCC3)o1)c1ccccc1	96*	1.5	i	11	13
COc1ccc(NC(=O)NC23CC4(C)CC(C)(CC(C)(C4)C2)C3)cc1	95*	0.5	i	28	37
O=C(N/N=C/c1c[nH]c2ccccc12)c1ccncc1	56*	0.17	i	96	86
COc1cccc(OCC(O)CN2C(C)CCCC2C)c1 (stereo not drawn)	4	-0.17	i	83	97
CCOc1ccc(C(=O)NC(=S)Nc2ncccc2C)cc1[N+](=O)[O-]	-3	0.65	i	3.3*	2.8*
COC(=O)C1C(c2ccc(N(C)C)cc2)C(C(=O)OC)S(=O)(=O)CS1(=O)=O (stereo not drawn)	-6	-0.47	i	.	.
CCN1CCN(CCOc2ccccc2-c2ccccc2)CC1	91*	-0.86	i	.	.
C=CCn1c(O)c(N=NC(=S)Nc2ccc(OC)cc2)c2ccccc21	87*	1.9	i	11	18
COc1cccc(C(=O)/C=C/c2ccc(N3CCCCC3)c([N+](=O)[O-])c2)c1	31	-0.56	i	2.9*	3.1*
Cc1ccc(-c2nn(-c3ccccc3)cc2CNCc2ccccc2)cc1	62*	-0.83	i	.	.
SMILES	L major viab	Dynein cargo inh	Autophagy mod	HCT116 PTEN-null	HCT116 bCat-KO
O=C1CN(C(=O)CN2CCOCC2)C(c2ccccc2)c2cc(Br)ccc2N1 (stereo not drawn)	0	0.11	i	91	81
Cc1cc(C)nc(N/N=C2/CCCC/C2=C\c2ccccc2)n1	100*	0.61	i	.	.
O=C(c1ccc(Br)cc1)c1cc([N+](=O)[O-])ccc1N1CCOCC1	1	-1.1	+	.	.
COc1ccc(S(=O)(=O)N2CCCN(S(=O)(=O)c3ccc(OC)c(C)c3)CC2)cc1C	9	0.83	i	50	49
O=S(=O)(NCCSc1nnnn1-c1ccccc1)c1cccs1	21	0.34	i	89	95
COc1ccc(CCNC(=O)c2ccccc2N(C)S(=O)(=O)c2ccccc2)cc1	80*	-0.98	i	86	87
